Results as given in ChEMBL document CHEMBL1130209, “A novel series of 2,5-substituted tryptamine derivatives as vascular 5HT1B/1D receptor antagonists” (J Med Chem, 1997).

How the values were obtained:
[1] = molecular target: 5-hydroxytryptamine receptor 1B (Homo sapiens) (UniProt P28222); test: Dissociation equilibrium constant against the vascular 5-hydroxytryptamine 1B like receptor in the rabbit saphenous vein; assay type: tissue-based; conditions: Oryctolagus cuniculus, target entry is the homologue from another species
In short: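 Saphenous vein rings (4–5 mm) from male New Zealand white rabbits, killed with pentobarbitone 80 mg/kg iv and exsanguination, mounted on tungsten wires. Phenoxybenzamine 0.3 μM for 30 min, washed out, 1 μM 5HT viability check. Cumulative 5HT curve, then after 60 min recovery a test compound curve. Non-agonists tested as 5HT antagonists, giving apparent pKB.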

[2] = molecular target: T1, 5-hydroxytryptamine receptor 2C (Rattus norvegicus, UniProt P08909); test: Affinity pKi for 5-hydroxytryptamine 2C receptor was measured in rat cortex homogenates.; assay type: tissue-based
T1 sequence (P08909 whole entry): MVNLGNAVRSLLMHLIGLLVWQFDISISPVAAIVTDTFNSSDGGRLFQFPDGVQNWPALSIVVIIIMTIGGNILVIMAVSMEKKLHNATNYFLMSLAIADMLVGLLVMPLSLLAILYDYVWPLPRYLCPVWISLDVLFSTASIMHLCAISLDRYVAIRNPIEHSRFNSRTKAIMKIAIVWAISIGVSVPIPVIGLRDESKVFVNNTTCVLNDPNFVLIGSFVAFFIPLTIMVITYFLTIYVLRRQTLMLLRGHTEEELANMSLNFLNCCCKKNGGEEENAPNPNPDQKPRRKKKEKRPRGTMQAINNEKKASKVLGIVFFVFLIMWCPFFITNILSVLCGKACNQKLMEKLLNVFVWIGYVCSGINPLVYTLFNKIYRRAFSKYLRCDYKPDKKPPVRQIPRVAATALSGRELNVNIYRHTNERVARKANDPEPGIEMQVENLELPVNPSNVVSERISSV
In short: (§1)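 Competition binding with rat cortex homogenate: radioligand near its KD plus a wide range of test drug concentrations in duplicate, 30 min at 27 °C. Buffer 50 mM TRIS-HCl, 5 mM CaCl₂, 0.1% (w/v) ascorbate, 10 mM pargyline. Nonspecific binding defined with excess cold 5HT. Rapid filtration with ice-cold buffer wash, liquid scintillation count. pKi is the mean of at least three estimates.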

[3] = molecular target: T2, Adrenergic receptor alpha-1 (Rattus norvegicus, UniProt P15823+P23944+P43140); test: Affinity pKi for Alpha-1 adrenergic receptor was measured in rat cortex homogenates; assay type: tissue-based; in short: as §1
T2 sequence (P15823 whole entry): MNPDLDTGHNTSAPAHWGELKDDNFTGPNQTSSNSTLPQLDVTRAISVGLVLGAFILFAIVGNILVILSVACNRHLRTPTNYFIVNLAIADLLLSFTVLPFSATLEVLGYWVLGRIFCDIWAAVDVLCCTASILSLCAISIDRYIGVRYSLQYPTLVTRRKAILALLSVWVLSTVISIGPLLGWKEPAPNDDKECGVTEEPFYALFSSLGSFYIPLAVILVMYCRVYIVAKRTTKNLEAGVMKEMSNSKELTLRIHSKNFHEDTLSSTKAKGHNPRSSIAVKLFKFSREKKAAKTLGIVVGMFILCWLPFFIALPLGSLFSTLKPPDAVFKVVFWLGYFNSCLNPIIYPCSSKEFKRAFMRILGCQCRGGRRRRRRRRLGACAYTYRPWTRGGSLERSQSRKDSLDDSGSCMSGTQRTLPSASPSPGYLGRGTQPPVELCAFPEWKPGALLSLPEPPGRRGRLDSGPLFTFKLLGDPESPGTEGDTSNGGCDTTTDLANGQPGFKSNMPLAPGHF
T2 sequence (P23944 whole entry): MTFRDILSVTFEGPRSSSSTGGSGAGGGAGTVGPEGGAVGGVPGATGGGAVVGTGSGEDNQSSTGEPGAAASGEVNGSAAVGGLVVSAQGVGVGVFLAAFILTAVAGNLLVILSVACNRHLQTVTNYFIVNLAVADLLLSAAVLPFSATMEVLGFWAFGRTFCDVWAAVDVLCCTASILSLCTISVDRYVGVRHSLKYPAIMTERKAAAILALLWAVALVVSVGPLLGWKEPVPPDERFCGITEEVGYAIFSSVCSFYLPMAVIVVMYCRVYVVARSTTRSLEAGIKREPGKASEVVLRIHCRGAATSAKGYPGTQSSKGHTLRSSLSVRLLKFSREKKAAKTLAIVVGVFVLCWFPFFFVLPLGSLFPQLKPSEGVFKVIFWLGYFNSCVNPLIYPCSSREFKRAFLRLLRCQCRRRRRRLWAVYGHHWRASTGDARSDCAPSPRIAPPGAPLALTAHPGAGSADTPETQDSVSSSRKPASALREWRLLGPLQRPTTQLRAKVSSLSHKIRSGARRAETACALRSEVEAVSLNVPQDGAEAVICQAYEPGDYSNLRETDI
T2 sequence (P43140 whole entry): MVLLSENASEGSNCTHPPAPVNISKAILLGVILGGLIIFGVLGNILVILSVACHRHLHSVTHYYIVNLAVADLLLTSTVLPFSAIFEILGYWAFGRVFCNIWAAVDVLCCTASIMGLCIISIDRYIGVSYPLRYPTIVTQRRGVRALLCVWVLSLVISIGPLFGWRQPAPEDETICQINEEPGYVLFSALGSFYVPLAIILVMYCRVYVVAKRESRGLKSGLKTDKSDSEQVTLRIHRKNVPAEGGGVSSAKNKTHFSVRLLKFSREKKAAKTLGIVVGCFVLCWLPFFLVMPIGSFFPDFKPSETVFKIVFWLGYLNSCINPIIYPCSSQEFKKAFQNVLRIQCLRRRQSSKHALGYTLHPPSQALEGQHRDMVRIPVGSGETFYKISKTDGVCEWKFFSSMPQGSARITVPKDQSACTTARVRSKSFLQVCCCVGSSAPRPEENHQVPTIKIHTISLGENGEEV

[4] = Half life of compound was determined in rat plasma; assay type: ADME, organism-based

5-hydroxytryptamine receptor 1B (Homo sapiens), sequence (P28222 whole entry): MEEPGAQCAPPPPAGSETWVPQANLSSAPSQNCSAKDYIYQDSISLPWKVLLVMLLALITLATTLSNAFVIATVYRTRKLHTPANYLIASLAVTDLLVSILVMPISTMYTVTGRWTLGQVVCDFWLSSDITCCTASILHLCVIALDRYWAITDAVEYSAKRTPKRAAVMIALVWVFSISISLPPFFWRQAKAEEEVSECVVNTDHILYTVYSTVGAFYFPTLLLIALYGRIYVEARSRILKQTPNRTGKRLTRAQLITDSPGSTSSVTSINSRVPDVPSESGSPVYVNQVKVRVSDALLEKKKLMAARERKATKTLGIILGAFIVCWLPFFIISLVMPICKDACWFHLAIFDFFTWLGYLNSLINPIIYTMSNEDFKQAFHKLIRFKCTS

pKB [1]: 7.42
Ki [2]: 5.5 µM
Log Ki [3]: -4.95
half-life [4]: 15 min
SMILES: CCOC(=O)c1[nH]c2ccc(CCN3C(=O)CNC3=O)cc2c1CCN(C)C
